The values that follow come from ChEMBL document CHEMBL1122852, “Imidazo[1,5-d][1,2,4]triazines as potential antiasthma agents” (J Med Chem, 1985).

The species named for one experiment is Homo sapiens. Put plainly: Inhibitory activity against histamine release from antigen-challenged, sensitized human basophils. It counts as functional.
Settings: not given
The method in brief:
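Histamine release was induced by antigen challenge of sensitized human basophils in vitro. Compounds were first screened at a single concentration. Those reducing release by more than 50% went on to concentration-response testing to estimate IC50. Values are given with standard error and number of experiments.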
For orientation: IC50 means the point on the concentration scale where inhibition reaches its midpoint. Consider `C=CCn1nc(C)c2c(C)nc(CCC)n2c1=O`, for which the IC50 is greater than 48 µM.

Still in this experiment, the particulars now being: Homo sapiens.
In the case of `Cc1nnc(S)n2c(C)nc(C)c12`, the IC50 is greater than 48 µM.

Turning to `CCOC(=O)CSc1nncc2cncn12`, the IC50 is greater than 48 µM. On the same count and under the same terms, next, `C=CCn1ncc2cnc(C)n2c1=S`: greater than 48 µM; `c1ncn2c1C(NC1CCCC1)NN=C2NC1CCCC1` (configuration not stated): greater than 48 µM. Still for that read-out and setting: in the case of `C=CCn1ncc2c(CC)ncn2c1=O` it was greater than 48 µM; in that of `CC(C)c1ncn2c(S)nncc12`, greater than 48 µM; in that of `CCCc1nc(C)c2cnn(CC3CC3)c(=O)n12`, greater than 48 µM. Regarding `CCOC(=O)/C(=C(\O)OCC)c1nncc2cncn12`, the IC50 was greater than 48 µM.

Turning to `C=CCn1ncc2c(Br)nc(Cc3ccccc3)n2c1=O`, the IC50 was greater than 48 µM. The same measure, in the same setting: in the case of `c1ncn2c(NC3CCCC3)nncc12` it was greater than 48 µM; in that of `CCOC(=O)Cn1ncc2cnc(COC)n2c1=O`, greater than 48 µM.

For the compound `CCCc1nc(C)c2c(C)nn(CC(=O)c3ccccc3)c(=O)n12`, the IC50 was greater than 48 µM. Consider `CCc1nc(C)c2cnnc(SC)n12`, for which the IC50 is greater than 48 µM. Regarding `Cc1nc(C)n2c(O)nncc12`, the IC50 was greater than 48 µM.

For the compound `Sc1nncc2cnc(-c3cccc(Cl)c3)n12`, the IC50 is greater than 48 µM. Still for that read-out and setting: next, `C=CCn1ncc2cnc(-c3ccc(OC)cc3)n2c1=O`: greater than 48 µM; `CCc1ncn2c(O)nncc12`: greater than 48 µM.

On to `CCCc1nc(C)c2c(C)nn(CC(=O)O)c(=O)n12`, for which the IC50 is greater than 48 µM. Take `CCc1nc(C)c2cnn(CC)c(=O)n12`: the half-inhibitory concentration (IC50) came out at 75.6 µM. `C=CCn1nc(C)c2c(C)nc(CCC)n2c1=O`: the IC50 came out at 69 µM. Same read-out and setting: next, `CCCc1ncn2c(S)nncc12`: greater than 48 µM. The same measure, in the same setting: in the case of `COCc1nc(C)c2cnnc(S)n12` it was greater than 48 µM; in that of `COCc1ncc2cnnc(O)n12`, greater than 48 µM. Same read-out and setting: next, `CCCc1nc(C)c2c(-c3ccccc3)nnc(O)n12`: greater than 48 µM. For the compound `Oc1nncc2c(Br)nc(Cc3ccccc3)n12`, the IC50 is greater than 48 µM. On the same count and under the same terms, next, `Oc1nncc2cncn12`: greater than 48 µM. Still for that read-out and setting: in the case of `C=CCSc1nncc2c(C)nc(-c3ccccc3)n12` it was greater than 48 µM; in that of `CCCc1nc(C)c2c(C)nn(C)c(=O)n12`, greater than 48 µM. Same read-out and setting: next, `CCCc1ncc2c(C)nnc(O)n12`: greater than 48 µM. For `COc1ccc(-c2ncc3cnnc(O)n23)cc1`, the IC50 is greater than 48 µM.

Regarding `COCc1ncc2cnnc(SC)n12`, the IC50 is greater than 48 µM. Same read-out and setting: next, `c1ccc(-c2cn[nH]c2Nc2nncc3cncn23)cc1`: 10 µM; `c1ccc(C(c2ccccc2)N2CCN(c3nncc4cncn34)CC2)cc1`: greater than 48 µM. Turning to `Cc1nc(C)n2c(S)nncc12`, the IC50 was greater than 48 µM. On the same count and under the same terms, next, `Cc1ncn2c(S)nncc12`: greater than 48 µM; `COCc1nc(C)c2c(C)nnc(O)n12`: greater than 48 µM. Turning to `CCOC(=O)CSc1nncc2c(C)ncn12`, the IC50 was greater than 48 µM.

As to `C=CCn1ncc2c(CCC)ncn2c1=O`, the IC50 is greater than 48 µM.

For the compound `CCc1nc(C)c2c(-c3ccccc3)nnc(O)n12`, the IC50 was greater than 48 µM.

Regarding `CCCC1NN=C(SC)n2c1cnc2C` (configuration not stated), the IC50 is greater than 48 µM. Consider `C=CCSc1nncc2cnc(CCC)n12`, for which the IC50 is greater than 48 µM. With `Cc1nc(C(C)C)n2c(O)nnc(-c3ccccc3)c12`, the IC50 was greater than 48 µM. Take `Cc1nc(-c2ccccc2)n2c(S)nncc12`: the IC50 was greater than 48 µM. `CSc1nnc(C)c2c(C)nc(C)n12`: the IC50 was greater than 48 µM. The same measure, in the same setting: next, `Cc1nc(C(C)C)n2c(O)nncc12`: greater than 48 µM; `C=CCn1ncc2c(C)nc(C(C)(C)C)n2c1=O`: greater than 48 µM; `CCCc1nc(C)c2c(CC)nnc(SC)n12`: greater than 48 µM. With `CCOC(=O)C(C)Sc1nncc2cncn12` (configuration not stated), the IC50 is greater than 48 µM. For `Cc1ncn2c(O)nncc12`, the half-inhibitory concentration (IC50) was greater than 48 µM. Consider `CCOC(=O)/C=C/CSc1nncc2cncn12`, for which the IC50 is greater than 48 µM. Consider `CCCc1nnc(O)n2c(C)nc(C)c12`, for which the IC50 was greater than 48 µM. Take `C=CCn1ncc2c(C)nc(C)n2c1=O`: the IC50 was 73 µM. Still for that read-out and setting: in the case of `CCCc1nc(C)c2c(C)nn(CCC)c(=O)n12` it was greater than 48 µM; in that of `C=CCSc1nncc2cnc(COC)n12`, 79 µM.

Consider `Cc1ncc2cnnc(S)n12`, for which the IC50 is greater than 48 µM. Still for that read-out and setting: in the case of `CCCc1nc(C)c2c(C(C)C)nnc(O)n12` it was greater than 48 µM. `CCCCCCCCCCCCCCCCCc1ncc2cnnc(S)n12`: the IC50 was greater than 48 µM. Still for that read-out and setting: next, `Sc1nncc2cnc(-c3ccccc3)n12`: greater than 48 µM; `C=C=Cn1nc(C)c2c(C)nc(CCC)n2c1=O`: greater than 48 µM. In the case of `CCCc1nnc(O)n2c(C)ncc12`, the IC50 was greater than 48 µM. Same read-out and setting: in the case of `CCCc1nc(C)c2cnnc(O)n12` it was 56.8 µM; in that of `Cc1nc(C)n2c(=O)n(C)ncc12`, greater than 48 µM; in that of `Cc1ncn2c(Nc3cccnc3)nncc12`, greater than 48 µM. On to `Cc1nc(CC(C)(C)C)n2c(O)nncc12`, for which the IC50 was greater than 48 µM.

On to `CC(=O)N(C1=NNCC1)c1nncc2c(C)ncn12`, for which the IC50 is greater than 48 µM. Same read-out and setting: next, `C=CCn1ncc2c(C)ncn2c1=O`: greater than 48 µM; `CN(C)CCNc1nncc2cncn12`: greater than 48 µM. The same measure, in the same setting: in the case of `CCCc1nc(C)c2cnn(C)c(=O)n12` it was 20 µM; in that of `C=CCn1ncc2c(C)nc(Cc3ccccc3)n2c1=O`, greater than 48 µM. On the same count and under the same terms, next, `COCc1nc(Br)c2cnnc(O)n12`: greater than 48 µM. For `CCc1nnc(O)n2c(C(C)CC)nc(C)c12` (configuration not stated), the IC50 was determined as 45 µM. Consider `CCCc1nc(C)c2cnnc(SC)n12`, for which the IC50 is greater than 48 µM. `CCCc1ncc2c(C)nnc(S)n12`: the IC50 was greater than 48 µM.

`CCc1ncn2c(S)nncc12`: the IC50 was greater than 48 µM. On the same count and under the same terms, next, `CCCc1nc(C)c2c(C)nn(CC(=O)OCC)c(=O)n12`: greater than 48 µM; `CCCc1nc(C)c2cnn(C/C=C/C(=O)OCC)c(=O)n12`: greater than 48 µM. On the same count and under the same terms, in the case of `Oc1nncc2cnc(Cc3ccccc3)n12` it was greater than 48 µM; in that of `Oc1nnc(-c2ccccc2)c2cncn12`, 19 µM; in that of `CN1CCN(c2nncc3cncn23)CC1`, greater than 48 µM. Turning to `CCOC(=O)CSc1nncc2c(C)nc(C)n12`, the IC50 is greater than 48 µM. The same measure, in the same setting: next, `CCCc1ncn2c(Nc3cc[nH]n3)nncc12`: greater than 48 µM; `CCn1ncc2cncn2c1=S`: greater than 48 µM. For the compound `CCCc1nc(C)c2cnnc(S)n12`, the IC50 was determined as 10 µM. The same measure, in the same setting: next, `Cc1nc(C(C)C)n2c(S)nncc12`: greater than 48 µM; `CSc1nncc2c(C)ncn12`: greater than 48 µM.

For the compound `C=CCn1ncc2c(C)nc(CCC)n2c1=S`, the IC50 was greater than 48 µM.

Consider `c1ccc(CNc2nncc3cncn23)cc1`, for which the IC50 was greater than 48 µM. The same measure, in the same setting: in the case of `Cc1ncn2c(NN)nncc12` it was greater than 48 µM.

Turning to `CNc1nncc2c(C)ncn12`, the half-inhibitory concentration (IC50) is greater than 48 µM.

With `CC(C)(C)c1nc(Br)c2cnnc(O)n12`, the IC50 was found to be 19 µM. On the same count and under the same terms, in the case of `Cc1nnc(S)n2cncc12` it was greater than 48 µM. Same read-out and setting: next, `CCOC(=O)CSc1nncc2cnc(C)n12`: 52 µM; `CCCCc1nnc(O)n2c(CCC)nc(C)c12`: greater than 48 µM.

Consider `CCO/C(O)=C\c1nncc2cncn12`, for which the IC50 is greater than 48 µM. For the compound `Cn1ncc2cnc(Cc3ccccc3)n2c1=O`, the concentration for half-maximal inhibition (IC50) was greater than 48 µM.

Take `c1nc(Nc2nncc3cncn23)n[nH]1`: the concentration for half-maximal inhibition (IC50) stood at 46 µM. On to `CCCc1ncn2c(SC)nncc12`, for which the IC50 is greater than 48 µM.

With `CSc1nnc(-c2ccccc2)c2cncn12`, the IC50 is greater than 48 µM. On the same count and under the same terms, in the case of `CCCc1nc(C)c2c(-c3ccccc3)nnc(Nc3cc[nH]n3)n12` it was greater than 48 µM; in that of `CC(C)c1ncn2c(O)nncc12`, greater than 48 µM.

Turning to `C=CCn1nc(Br)c2c(Br)nc(CCC)n2c1=O`, the IC50 is greater than 48 µM. As to `CCCc1nc(C)c2c(-c3ccccc3)nnc(SC)n12`, the IC50 is greater than 48 µM. Same read-out and setting: next, `COCc1nc(Br)c2c(Br)nnc(O)n12`: greater than 48 µM.

For `CSc1nncc2c(C)nc(C(C)C)n12`, the IC50 is greater than 48 µM.

In the case of `CCCc1ncc2cnnc(O)n12`, the IC50 was greater than 48 µM. The same measure, in the same setting: next, `CCc1nnc(O)n2c(C(C)(C)C)nc(C)c12`: 26 µM. Consider `C=CCn1ncc2cnc(C)n2c1=O`, for which the IC50 is greater than 48 µM. Consider `CCCc1nc(C)c2c(C3CC3)nnc(O)n12`, for which the IC50 is greater than 48 µM. As to `CCCOc1ccccc1-c1ncc2cnnc(O)n12`, the IC50 is greater than 48 µM. For the compound `CCCc1nc(C)c2c(CC)nnc(S)n12`, the IC50 was greater than 48 µM.

As for `COCc1ncc2n1C(NCCN(C)C)NN=C2NCCN(C)C` (configuration not stated), the IC50 was greater than 48 µM. In the case of `CCOC(=O)Cn1ncc2cncn2c1=O`, the IC50 was greater than 48 µM. The same measure, in the same setting: in the case of `CCCc1nc(C)c2cnn(CC(O)CO)c(=O)n12` (configuration not stated) it was greater than 48 µM; in that of `C=CCSc1nncc2cnc(-c3ccccc3)n12`, greater than 48 µM. The same measure, in the same setting: next, `Cc1nc(-c2ccccc2)n2c(O)nncc12`: greater than 48 µM; `Oc1nnc(Br)c2c(Br)nc(Br)n12`: 27 µM; `C=CCn1ncc2cnc(COC)n2c1=O`: greater than 48 µM. Still for that read-out and setting: in the case of `Cc1ncc2cnnc(O)n12` it was greater than 48 µM; in that of `CCCc1nc(C)c2c(C)nn(Cc3ccccc3)c(=O)n12`, greater than 48 µM.

Take `c1coc(CNc2nncc3cncn23)c1`: the IC50 was greater than 48 µM. Still for that read-out and setting: in the case of `CNc1nncc2cncn12` it was greater than 48 µM; in that of `CCCc1nn(C)c(=O)n2c(CCC)nc(C)c12`, 18 µM; in that of `CCCc1nc(C)c2n1C(SC)=NNC2c1ccccc1` (configuration not stated), greater than 48 µM. Regarding `CCCc1nnc(S)n2c(CCC)nc(C)c12`, the IC50 was greater than 48 µM.

Regarding `CCCc1nc(C)c2c(C)nn(CC)c(=O)n12`, the IC50 is greater than 48 µM. The same measure, in the same setting: in the case of `CC(C)(C)c1ncc2cnnc(O)n12` it was greater than 48 µM. Same read-out and setting: next, `COCc1ncc2cnnc(S)n12`: greater than 48 µM; `C=CCn1ncc2cncn2c1=O`: greater than 48 µM.

Turning to `CCCc1ncc2cnnc(SC)n12`, the IC50 is greater than 48 µM. Take `CCc1nnc(O)n2c(C)nc(C)c12`: the IC50 is greater than 48 µM. For the compound `CCCc1nc(C)c2c(C)nnc(S)n12`, the IC50 came out at 45 µM.
